Converted amounts (≈) assume the structure as drawn.
Columns and labels:
[1] = Cytotoxic activity against mouse B16F10 cells by MTT assay; type: functional, cell-based; settings: B16-F10
Procedure, shortened: (§1)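 MTT viability read-out on mouse melanoma B16F10 and human lung adenocarcinoma A549 lines, with epirubicin as positive control. Activity is given as IC50.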

[2] = tested on: A549; assay: Cytotoxic activity against human A549 cells by MTT assay; type: functional, cell-based; procedure, shortened: as §1
[3] = tested on: Micrococcus; assay: Antimicrobial activity against Micrococcus tetragenus ATCC 13623 by broth dilution assay; type: functional
Procedure, shortened: (§2)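 Conventional broth dilution run on the seven terrestrial pathogenic bacterial strains, with ciprofloxacin as positive control.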

[4] = tested on: Escherichia coli; assay: Antimicrobial activity against Escherichia coli ATCC 25922 by broth dilution assay; type: functional; procedure, shortened: as §2
[5] = tested on: Staphylococcus; assay: Antimicrobial activity against Staphylococcus albus ATCC 8799 by broth dilution assay; type: functional; procedure, shortened: as §2
[6] = tested on: Bacillus cereus; assay: Antimicrobial activity against Bacillus cereus ATCC 14579 by broth dilution assay; type: functional; procedure, shortened: as §2
[7] = tested on: Staphylococcus aureus; assay: Antimicrobial activity against Staphylococcus aureus ATCC 6538 by broth dilution assay; type: functional; procedure, shortened: as §2
[8] = tested on: Kocuria rhizophila; assay: Antimicrobial activity against Kocuria rhizophila ATCC 9341 by broth dilution assay; type: functional; procedure, shortened: as §2
[9] = tested on: Bacillus subtilis; assay: Antimicrobial activity against Bacillus subtilis ATCC 6633 by broth dilution assay; type: functional; procedure, shortened: as §2
[10] = Micrococcus, ATCC 13623, read-out: MIC
[11] = Escherichia coli, ATCC 25922, read-out: MIC
[12] = Staphylococcus, ATCC 8799, read-out: MIC
[13] = Bacillus cereus, ATCC 14579, read-out: MIC
[14] = Staphylococcus aureus, ATCC 6538, read-out: MIC
[15] = Kocuria rhizophila, ATCC 9341, read-out: MIC
[16] = Bacillus subtilis, ATCC 6633, read-out: MIC

| Structure (SMILES) | IC50 [1] [µM] | IC50 [2] [µM] | MIC [3, 10] [µM] | MIC [4, 11] [µM] | MIC [5, 12] [µM] | MIC [6, 13] [µM] | MIC [7, 14] [µM] | MIC [8, 15] [µM] | MIC [9, 16] [µM] | MIC [4] [µM] | MIC [6] [µM] | MIC [3] [µM] | MIC [5] [µM] | MIC [7] [µM] | MIC [8] [µM] | MIC [9] [µM] |
| --- | --- | --- | --- | --- | --- | --- | --- | --- | --- | --- | --- | --- | --- | --- | --- | --- |
| COc1cc(O)c2c(c1)C(=O)c1cc(C)c(O)c(-c3c(OC)cc4c(c3O)C(=O)c3cc(O)c(C)cc3C4=O)c1C2=O [ALTERPORRIOL Q] | > 10 | > 10 | > 10 | > 10 | > 10 | > 10 | > 10 | > 10 | > 10 | – | – | – | – | – | – | – |
| COc1cc(O)c2c(c1)C(=O)C1=C(C[C@@H](O)[C@@](C)(O)[C@@H]1O)C2=O [ALTERSOLANOL C] | – | – | > 10 | > 10 | > 10 | > 10 | > 10 | > 10 | 8.8 (≈ 2.82 µg/mL) | – | – | – | – | – | – | – |
| COc1cc2c(c(O)c1-c1c(OC)cc(O)c3c1C(=O)C1=C(C[C@@H](O)[C@@](C)(O)C1)C3=O)C(=O)C1=C(C[C@](C)(O)[C@H](O)C1)C2=O | > 10 | > 10 | > 10 | > 10 | > 10 | 8.3 (≈ 5.03 µg/mL) | > 10 | > 10 | > 10 | – | – | – | – | – | – | – |
| COc1cc(O)c2c(c1)[C@H](O)[C@@H]1[C@H](C[C@@H](O)[C@@](C)(O)[C@@H]1O)C2=O [ALTERSOLANOL L] | > 10 | > 10 | > 10 | > 10 | > 10 | > 10 | > 10 | > 10 | > 10 | – | – | – | – | – | – | – |
| O=C(O)c1cn(C2CC2)c2cc(N3CCNCC3)c(F)cc2c1=O [CIPROFLOXACIN] | – | – | 0.3 (≈ 0.0994 µg/mL) | 0.3 (≈ 0.0994 µg/mL) | 0.6 (≈ 0.199 µg/mL) | 0.6 (≈ 0.199 µg/mL) | 0.16 (≈ 0.053 µg/mL) | 0.3 (≈ 0.0994 µg/mL) | 0.6 (≈ 0.199 µg/mL) | – | – | – | – | – | – | – |
| COc1cc2c(c(O)c1-c1c(OC)cc(O)c3c1C(=O)C1=C(C[C@@H](O)[C@@](C)(O)[C@@H]1O)C3=O)C(=O)C1=C(C[C@](C)(O)[C@H](O)C1)C2=O | – | – | > 10 | > 10 | > 10 | > 10 | > 10 | > 10 | > 10 | – | – | – | – | – | – | – |
| COc1cc(O)c2c(c1)C(=O)C1=C(C2=O)[C@H](O)[C@@H](O)[C@@](C)(O)[C@@H]1O [ALTERSOLANOL A] | > 10 | > 10 | 8.2 (≈ 2.76 µg/mL) | 4.1 (≈ 1.38 µg/mL) | > 10 | > 10 | 2.07 (≈ 0.696 µg/mL) | > 10 | 4.1 (≈ 1.38 µg/mL) | – | – | – | – | – | – | – |
| COc1cc(O)c2c(c1-c1c(OC)cc(O)c3c1C(=O)C1=C(C[C@@H](O)[C@@](C)(O)[C@@H]1O)C3=O)C(=O)C1=C(C[C@@H](O)[C@@](C)(O)[C@@H]1O)C2=O | – | – | > 10 | > 10 | > 10 | > 10 | > 10 | > 10 | > 10 | – | – | – | – | – | – | – |
| COc1cc(O)c2c(c1)C(=O)c1cc(C)c(O)c(-c3c(O)c(C)cc4c3C(=O)c3c(O)cc(OC)cc3C4=O)c1C2=O | > 10 | > 10 | > 10 | > 10 | > 10 | 8.1 (≈ 4.59 µg/mL) | > 10 | > 10 | > 10 | – | – | – | – | – | – | – |
| COc1cc(O)c2c(c1)C(=O)c1cc(C)c(O)c(-c3c(OC)cc(O)c4c3C(=O)c3cc(C)c(O)cc3C4=O)c1C2=O (single isomer, unassigned; atropisomer 2) | – | – | > 10 | > 10 | > 10 | > 10 | > 10 | > 10 | > 10 | – | – | – | – | – | – | – |
| COc1cc(O)c2c(c1-c1c(OC)cc(O)c3c1C(=O)C1=C(C3=O)[C@@H](O)[C@H](O)[C@](C)(O)[C@H]1O)C(=O)C1=C(C2=O)[C@H](O)[C@@H](O)[C@@](C)(O)[C@@H]1O (atropisomer, axis not shown) | > 10 | > 10 | – | – | – | – | 5 (≈ 3.35 µg/mL) | > 10 | > 10 | 7.5 (≈ 5.03 µg/mL) | 10 (≈ 6.71 µg/mL) | – | – | – | – | – |
| COc1cc(O)c2c(c1)[C@H](O)[C@@H]1C(=C[C@@H](O)[C@@](C)(O)[C@@H]1O)C2=O | > 10 | > 10 | > 10 | > 10 | > 10 | > 10 | > 10 | > 10 | > 10 | – | – | – | – | – | – | – |
| COc1cc(O)c2c(c1)[C@H](O)[C@H]1C[C@](C)(O)[C@H](O)C[C@@H]1C2=O [TETRAHYDROALTERSOLANOL B] | – | – | > 10 | 7.3 (≈ 2.25 µg/mL) | > 10 | > 10 | > 10 | > 10 | > 10 | – | – | – | – | – | – | – |
| COc1cc(O)c2c(c1-c1c(OC)cc(O)c3c1C(=O)c1cc(C)c(O)cc1C3=O)C(=O)C1=C(C2=O)[C@H](O)[C@@H](O)[C@@](C)(O)[C@@H]1O (single isomer, unassigned; atropisomer 1) [ALTERPORRIOL A/B] | – | – | > 10 | > 10 | > 10 | 7.9 (≈ 4.89 µg/mL) | > 10 | > 10 | > 10 | – | – | – | – | – | – | – |
| COc1cc(O)c2c(c1)C(=O)c1cc(C)c(O)cc1C2=O [MACROSPORIN] | > 10 | > 10 | 4.6 (≈ 1.31 µg/mL) | 4.6 (≈ 1.31 µg/mL) | > 10 | > 10 | 9.2 (≈ 2.62 µg/mL) | > 10 | > 10 | – | – | – | – | – | – | – |
| COc1cc(O)c2c(c1)C(=O)c1cc(C)c(O)c(-c3c(OC)cc4c(c3O)C(=O)C3=C(C4=O)[C@@H](O)[C@](C)(O)[C@H](O)[C@H]3O)c1C2=O (single isomer, unassigned; atropisomer 1) [ALTERPORRIOL C] | > 10 | > 10 | > 10 | > 10 | 8.9 (≈ 5.51 µg/mL) | > 10 | > 10 | > 10 | > 10 | – | – | – | – | – | – | – |
| COc1cc(O)c2c(c1)C(=O)C1=C(C[C@@H](O)[C@@](C)(O)C1)C2=O [ALTERSOLANOL B] | > 10 | > 10 | > 10 | 7.8 (≈ 2.37 µg/mL) | > 10 | > 10 | 7.8 (≈ 2.37 µg/mL) | 7.8 (≈ 2.37 µg/mL) | 7.8 (≈ 2.37 µg/mL) | – | – | – | – | – | – | – |
| COc1cc(O)c2c(c1-c1c(OC)cc(O)c3c1C(=O)c1cc(C)c(O)cc1C3=O)C(=O)C1=C(C2=O)[C@H](O)[C@@H](O)[C@@](C)(O)[C@@H]1O (single isomer, unassigned; atropisomer 2) [ALTERPORRIOL A/B] | > 10 | > 10 | – | – | – | – | – | – | – | > 10 | > 10 | > 10 | > 10 | > 10 | > 10 | > 10 |
| COc1cc(O)c2c(c1)[C@H](O)[C@@H]1[C@@H](C2=O)[C@H](O)[C@@H](O)[C@@](C)(O)[C@@H]1O [AMPELANOL] | – | – | > 10 | > 10 | > 10 | > 10 | > 10 | > 10 | > 10 | – | – | – | – | – | – | – |
| COc1cc(O)c2c(c1)C(=O)c1cc(C)c(O)c(-c3c(OC)cc(O)c4c3C(=O)C3=C(C[C@@H](O)[C@@](C)(O)[C@@H]3O)C4=O)c1C2=O | > 10 | > 10 | > 10 | > 10 | > 10 | > 10 | > 10 | > 10 | > 10 | – | – | – | – | – | – | – |
| COc1cc(O)c2c(c1-c1c(OC)cc(O)c3c1C(=O)C1=C(C3=O)[C@@H](O)[C@H](O)[C@](C)(O)[C@H]1O)C(=O)C1=C(C2=O)[C@H](O)[C@@H](O)[C@@](C)(O)[C@@H]1O (single isomer, unassigned; atropisomer 2) | – | – | > 10 | 5 (≈ 3.35 µg/mL) | > 10 | – | – | – | – | – | 2.5 (≈ 1.68 µg/mL) | – | – | >10 | – | – |
| COc1cc(O)c2c(c1)[C@H](O)[C@@H]1[C@H](C[C@@H](OC(C)=O)[C@@](C)(O)[C@@H]1O)C2=O | > 10 | > 10 | > 10 | > 10 | > 10 | > 10 | > 10 | > 10 | > 10 | – | – | – | – | – | – | – |
| COc1cc(O)c2c(c1)C(=O)[C@@]13O[C@]1(C2=O)[C@H](O)[C@@H](O)[C@@](C)(O)[C@@H]3O | > 10 | > 10 | > 10 | 9.8 (≈ 3.45 µg/mL) | > 10 | > 10 | > 10 | > 10 | > 10 | – | – | – | – | – | – | – |
| COc1cc(O)c2c(c1)C(=O)C1=C(C[C@@H](OC(C)=O)[C@@](C)(O)C1)C2=O | > 10 | > 10 | 7.8 (≈ 2.7 µg/mL) | 3.9 (≈ 1.35 µg/mL) | 3.9 (≈ 1.35 µg/mL) | > 10 | 3.9 (≈ 1.35 µg/mL) | > 10 | 3.9 (≈ 1.35 µg/mL) | – | – | – | – | – | – | – |
| COc1cc(O)c2c(c1)C(=O)c1cc(C)c(OS(=O)(=O)O)cc1C2=O | > 10 | > 10 | > 10 | > 10 | > 10 | > 10 | > 10 | > 10 | > 10 | – | – | – | – | – | – | – |

— ChEMBL document CHEMBL3352307, “Bioactive anthraquinone derivatives from the mangrove-derived fungus Stemphylium sp. 33231” (J Nat Prod, 2014)
